Most compounds without a hit are left out; they make up all but 3.7% or so of the library.
hERG rescue = compounds protecting human hERG from proarrhythmic drug block. hit rate 0.51% among 310,000. activation (rescue from dofetilide block), less the hit threshold, % at 10 µM. Q12809. CHO-hERG, FluxOR thallium flux, dofetilide IC70 present. AID 1511;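 active = activation above the mean of controls blocked by dofetilide plus 5 SD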;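 note: thallium influx through hERG after potassium depolarization seen as dye fluorescence rise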
Kir21 block = inhibitors of mouse Kir2.1 inward-rectifier potassium channel | hit rate 0.85% among 310,000 | B-score at 10 µM | HEK293-Kir2.1, FluxOR thallium flux fluorescence; stronger effect = lower value;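 active = fluorescence ratio B-score at or below minus 3 SD of library scores, with starting-brightness B-score within 2 SD, cut at about -4.2 in these data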;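 note: channel flux triggered by added potassium and thallium sulfate stimulus; B-score of peak minus minimum fluorescence over baseline after thallium stimulus; more negative B-score means stronger Kir2.1 block with less thallium influx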
KCNK9 inh = inhibitors of human KCNK9 two-pore domain potassium channel. Q9NPC2. B-score at 10 µM. HEK293 KCNK9, FluxOR thallium flux fluorescence; stronger effect = lower value. hit rate 1.2% among 310,000;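 active = ratio B-score over 3 SD below the library mean, with starting fluorescence within 5 SD of its mean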;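 note: negative B-score means less thallium flux so channel inhibition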
KCNK3 inh = human KCNK3 channel inhibition, primary screen; hit rate 0.84% among 340,000; B-score at 10 µM; O14649; CHO-KCNK3 thallium flux, FluxOR fluorescence; stronger effect = lower value;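 active = B-score under library mean minus 4 SD, starting fluorescence ratio at most library mean plus 5 SD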;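 note: more negative B-score means stronger inhibition of thallium flux through KCNK3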
KCNQ1 pot = potentiates or activates the human KCNQ1 potassium channel. B-score at 10 µM. CHO-K1 KCNQ1, thallium flux FluxOR fluorescence; stronger effect = higher value. AID 2648. hit rate 0.35% among 310,000. P51787;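 active = fluorescence ratio B-score, a plate-corrected score, at least three library SD, with initial intensity B-score within 5 SD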
Target sequence (P51787 whole entry, looked up): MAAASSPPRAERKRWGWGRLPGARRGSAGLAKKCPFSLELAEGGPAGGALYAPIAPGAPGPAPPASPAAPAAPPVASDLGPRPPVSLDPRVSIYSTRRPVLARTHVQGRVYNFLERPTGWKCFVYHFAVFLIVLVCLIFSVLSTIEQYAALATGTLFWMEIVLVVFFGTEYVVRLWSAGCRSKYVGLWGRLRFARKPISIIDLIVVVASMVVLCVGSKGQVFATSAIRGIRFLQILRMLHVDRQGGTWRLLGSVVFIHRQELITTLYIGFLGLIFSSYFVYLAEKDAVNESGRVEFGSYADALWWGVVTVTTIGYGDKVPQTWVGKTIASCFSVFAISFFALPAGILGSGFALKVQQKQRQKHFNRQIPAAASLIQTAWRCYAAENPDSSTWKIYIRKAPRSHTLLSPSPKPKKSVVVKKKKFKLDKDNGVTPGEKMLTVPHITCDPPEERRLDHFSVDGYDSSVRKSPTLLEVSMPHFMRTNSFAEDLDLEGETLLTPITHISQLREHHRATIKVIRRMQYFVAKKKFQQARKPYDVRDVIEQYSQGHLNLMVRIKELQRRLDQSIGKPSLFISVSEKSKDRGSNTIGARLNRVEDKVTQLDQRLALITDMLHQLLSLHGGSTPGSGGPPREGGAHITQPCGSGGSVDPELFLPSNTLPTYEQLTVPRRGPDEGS
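Material: CHO-K1 cells stably expressing KCNQ1. Medium: assay buffer for compound exposure, DMSO matched across wells. Reagent: K+/Tl+ depolarizing stimulus. Compound dosing: single-concentration screen. Times: 37 °C overnight plating, 90-min dark dye load, 20-min compound pretreatment. Technique: FluxOR Tl+ flux fluorescence.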
KCNQ1 block = blocks the human KCNQ1 potassium channel | CHO-K1 KCNQ1, FluxOR thallium flux fluorescence; stronger effect = higher value | hit rate 1.3% among 310,000 | B-score at 10 µM | P51787;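 active = compounds whose thallium flux B-score, printed positive for inhibition, exceeds three library SD while starting fluorescence stays within three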;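 note: channel opened by potassium depolarization with thallium stimulus after 20 min compound exposure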
The depositor's hits bear a star; i = inactive; x = no result given.

SMILES | hERG rescue | Kir21 block | KCNK9 inh | KCNK3 inh | KCNQ1 pot | KCNQ1 block
CCCCn1c(=O)c(C(=O)NC(C)c2ccccc2)c(O)c2ccccc21 (stereo not drawn) | 0 | -0.75 | i | i | i | 6*
CN1/C(=C\C=C2C(=O)NC(=S)NC2=O)C(C)(C)c2ccccc21 | -8 | -2.1 | i | i | i | i
CCS(=O)(=O)CCSP(=O)(OC)OC | x | x | x | i | x | x
CCCCn1c(=O)c(C(=O)NCCc2ccccc2)c(O)c2ccccc21 | -6 | 0.08 | i | i | i | 7*
Cc1cccc(CN2CCN(Cc3ccc(Cl)cc3)CC2)c1 | -11 | -12* | i | i | i | i
CC(NCc1ccc(Cl)cc1)C(O)c1ccccc1 (stereo not drawn) | -1 | -9* | i | i | i | i
CCCCCCOc1ccc(CN2CCN(C)CC2)cc1 | -12 | -4.8* | i | i | i | i
CCC(=O)O[C@H]1CC[C@H]2[C@@H]3CCC4=CC(=O)CC[C@]4(C)[C@H]3CC[C@]12C | x | x | x | -8.7* | x | x
O=[N+]([O-])c1ccc(N2CCCCCC2)c2ncccc12 | -4 | -0.15 | -7.7* | i | i | i
O=C1NC(=O)N(c2ccccc2)C(=O)/C1=C/c1coc2ccc(O)cc2c1=O | -14 | -0.86 | i | i | i | i
CC(NCc1ccc(Cl)cc1Cl)C(O)c1ccccc1 (stereo not drawn) | -3 | -10* | i | i | i | i
Cc1cc(N(CCCl)CCCl)ccc1C=Cc1ccncn1 | x | x | x | i | x | x
O=P(Nc1cccc(Cl)c1)(Oc1ccccc1)Oc1ccccc1 | -49 | -0.01 | -7.6* | i | i | 6*
CCOP(=O)(C#CC(C)(C)C)C(C)(O)c1ccccc1 (stereo not drawn) | -9 | 0.28 | i | i | i | i
COC(=O)C1=C(c2c(C)noc2C)C[C@@H]2CC[C@H]1N2C(=O)NCCCOC(C)C | x | x | x | i | x | x
O=P(N1CC1)(N1CC1)N1CCc2ccccc21 | x | x | x | i | x | x
CNCCCc1ccccc1 | 6.5* | -0.03 | i | i | i | i
C[N+]1(CCC(C(N)=O)(c2ccccc2)c2ccccc2)CCCCC1 | -4 | 0.97 | i | x | i | i
c1ccc(CNCCc2c[nH]c3ccccc23)cc1 | -6 | -0.43 | i | i | i | i
CCOP(=S)(OCC)c1ccc(N(C)C)cc1 | 1 | -0.02 | i | i | 9* | i
Cc1noc(C)c1CSCC(=O)Nc1ccc(C#N)c(Cl)c1 | x | x | x | i | x | x
CN1CC(C(=O)c2ccc(Cl)cc2)C(c2ccc(Cl)cc2Cl)C1 (stereo not drawn) | -16 | -5* | i | i | i | i
O=C1CC(=O)N(c2cccc(C(F)(F)F)c2)C(=O)N1 | -1 | -0.62 | i | i | i | i
O=C(c1cc(C(=O)NCc2ccccc2)c(=O)n(Cc2ccccc2)c1)c1cc(Br)ccc1O | -8 | 1.5 | i | i | i | 6*
CCN(CC)CCN/N=C(\C)c1c(O)[nH]c(=O)[nH]c1=O | -11 | -0.71 | i | i | i | i
SMILES | hERG rescue | Kir21 block | KCNK9 inh | KCNK3 inh | KCNQ1 pot | KCNQ1 block
CCc1c(C)nc(N)nc1N1N=C1SCCOc1ccccc1 | 8.2* | 1.3 | i | i | i | i
S=C(N1CCCCCC1)N1CC1 | x | x | x | i | x | x
O=C(c1cc(F)ccc1F)C1CCCN(Cc2cc(Cl)ccc2O)C1 (stereo not drawn) | -8 | -1.5 | i | i | i | 6*
C[Se]C[C@@H](N)C(=O)O | x | x | x | i | x | x
O=C1CC(c2ccccc2)CN1 (stereo not drawn) | -4 | 1.3 | i | i | i | i
CCCCCn1c(=O)c(C(=O)NCc2ccncc2)c(O)c2ccccc21 | -6 | 1.4 | -7.9* | i | i | 8*
C[C@]12CCC3C(CC[C@H]4C[C@H](OC(=O)c5cccnc5)CC[C@]34C)C1CCC2=O (stereo partly drawn) | x | x | x | i | x | x
NNC(=O)c1nc[nH]c1C(=O)Nc1ccc(Cl)cc1C(=O)c1ccccc1 | -2 | -0.97 | i | i | i | i
O=C(CF)NC(NC(=S)Nc1cccc([N+](=O)[O-])c1)C(Cl)(Cl)Cl (stereo not drawn) | -15 | 0.47 | i | i | i | 6*
NC1=NC(=O)N2CC12 (stereo not drawn) | x | x | x | i | x | x
CC(NCc1cccc(Cl)c1Cl)C(O)c1ccccc1 (stereo not drawn) | -5 | -16* | i | i | i | i
O=P(Oc1ccccc1)(Oc1ccccc1)c1ccccc1 | -8 | -5.9* | i | i | i | i
COc1ccc2c(c1O)C13CCN(C)C(C2)C1CCC(=O)C3 (stereo not drawn) | -2 | -0.61 | i | i | i | i
O=C1NC(=O)C(=Cc2ccc(-c3ccccc3[N+](=O)[O-])o2)C(=O)N1 | 1 | 0.33 | i | i | i | i
Cc1ccccc1CCNCc1ccc(Br)cc1 | -12 | -9.6* | i | i | i | i
CCOc1ccccc1CN1C2CCC1CC(c1ccc(C)cc1)C2 (stereo not drawn) | -12 | -0.46 | i | i | i | 12*
CC12CCC(=O)C=C1CCC1C2CCC2(C)C(O)CCC12 (stereo not drawn) | x | x | x | i | x | x
OC(CN1CC=C(c2ccccc2)CC1)c1ccccc1 (stereo not drawn) | -5 | 0 | i | i | i | i
COc1ccc(CNCCc2cccc(F)c2)c2ccccc12 | -11 | -18* | i | x | i | i
CCCCn1c(=O)c(C(=O)NCc2ccc(Cl)cc2)c(O)c2ccccc21 | -12 | -0.12 | i | i | i | i
Nc1ccc2nonc2c1[N+](=O)[O-] | -40 | -7.6 | i | i | i | 11*
COP(=O)(/C=C(\Cl)c1ccccc1)/C=C(\Cl)c1ccccc1 | -12 | -0.29 | i | i | i | i
C[C@]12CC3CC(N)(C1)C[C@@](C)(C3)C2 | -8 | -0.61 | i | i | i | i
Cc1ccc(/C=C2\C(=O)NC(=S)N(c3ccc(F)cc3)C2=O)s1 | 11* | -1.7 | i | i | i | i
COc1cc(OC)c(OC)cc1CNC(C)C(O)c1ccccc1 (stereo not drawn) | -10 | 0.21 | i | i | i | i
COc1ccc(-c2nc3ccc(C(=O)N4CCC5(CC4)OCCO5)cc3nc2-c2ccc(OC)cc2)cc1 | -7 | 0.24 | i | i | i | 6*
Cc1ccc(-c2cc(-c3ccc(C)cc3)[n+](C)o2)cc1 | -24 | 2.3 | i | i | i | i

Screening data from PubChem.
